Experimental data published in ChEMBL document CHEMBL3393037, “Design, synthesis, and biological evaluation of aminothiazole derivatives against the fungal pathogens Histoplasma capsulatum and Cryptococcus neoformans” (Bioorg Med Chem, 2015).
In brackets after ≈: the same amount, converted by molar mass.

Legend:
[1] = Antifungal activity against Histoplasma capsulatum G217B ATCC 26032 assessed as inhibition of visible growth after 5 days; assay type: functional
Outline: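 Wild-type G217B yeasts kept in HMM at 37 °C under 5% CO2. Wells held 2×10^5 yeasts (hemocytometer count) with a two-fold dilution series from 40 to 0.078 µM, at 1% DMSO in the top dilution. Plates were agitated twice daily and growth followed by A595 over 5 days. MIC is the lowest concentration with no visible growth on visual inspection of the plates.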

Cryptococcus neoformans = test: Antifungal activity against Cryptococcus neoformans MATalpha serotype A strain H99 assessed as inhibition of visible growth after 5 days; assay type: functional; conditions: MATalpha serotype A strain H99, 120 h
[2] = Cytotoxicity against human HepG2 cells after 72 hrs by crystal violet staining method; assay type: cell-based; conditions: for CC50 at 72 h: read-out: MIC50
Outline: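 HepG2 cells in MEM with 10% FBS and 2 mM L-glutamine were seeded at 1×10^4 per well and left to adhere overnight. Compound was added at 0.3 to 80 µM for 72 h. Cells were fixed in 3% paraformaldehyde, stained with 0.1% crystal violet, and the dye taken up in 10% acetic acid and read at A590. Values were normalised to DMSO-matched controls, in triplicate.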

[3] = Selectivity index, ratio of MIC50 for human HepG2 cells to MIC50 for Histoplasma capsulatum strain G217B ATCC 26032

Row | SMILES | MIC [1] | MIC50 [1] | MIC (Cryptococcus neoformans) | MIC50 (Cryptococcus neoformans) | MCC at 72 h ([2]; read-out: MIC) | CC50 at 72 h [2] | Ratio [3]
1 | O=C(Nc1ncc(Cc2ccccc2)s1)N1CCCC1 | > 20 µM | > 10 µM | – | – | – | – | –
2 | O=C(CCC1CCCCC1)Nc1ncc(Cc2cccc(C(F)(F)F)c2)s1 | > 20 µM | > 10 µM | – | – | – | – | –
3 | O=C(CCC1CCCCC1)Nc1nc(C23CC4CC(CC(C4)C2)C3)cs1 | 20 µM (≈ 7.45 µg/mL) | 5.2 µM (≈ 1.94 µg/mL) | – | – | – | – | –
4 | O=C(Nc1nc(C23CC4CC(CC(C4)C2)C3)cs1)C1CCCCC1 | 5 µM (≈ 1.72 µg/mL) | 2.5 µM (≈ 0.861 µg/mL) | > 20 µM | > 10 µM | – | – | –
5 | O=C(Nc1ncc(Cc2ccccc2)s1)C1CCSCC1 | 10 µM (≈ 3.18 µg/mL) | 4.8 µM (≈ 1.53 µg/mL) | – | – | – | – | –
6 | Cc1cccc(Cc2cnc(NC(=O)C3CCC3)s2)c1 | – | 2.5 µM (≈ 0.716 µg/mL) | – | – | 20 µM | – | –
7 | O=C(CC1CCCCC1)Nc1ncc(Cc2cccc3ccccc23)s1 | 0.6 µM (≈ 0.219 µg/mL) | 0.4 µM (≈ 0.146 µg/mL) | > 20 µM | > 10 µM | – | 37 µM | 92
8 | CC(C)C(=O)Nc1nc(C23CC4CC(CC(C4)C2)C3)cs1 | > 20 µM | > 10 µM | – | – | – | – | –
9 | O=C(CC1CCCCC1)Nc1nc(C23CC4CC(CC(C4)C2)C3)cs1 | > 20 µM | > 10 µM | – | – | – | – | –
10 | O=C(Nc1ncc(Cc2ccccc2)s1)C1CCCC1 | 5 µM (≈ 1.43 µg/mL) | 1.6 µM (≈ 0.458 µg/mL) | 10 µM (≈ 2.86 µg/mL) | 3.6 µM (≈ 1.03 µg/mL) | – | > 40 µM | >24
11 | O=C(Nc1ncc(CC2CCCCC2)s1)C1CCCCC1 | 2.5 µM (≈ 0.766 µg/mL) | 0.7 µM (≈ 0.215 µg/mL) | > 20 µM | > 10 µM | – | – | –
12 | O=C(Nc1ncc(Cc2ccccc2)s1)C1COc2ccccc2C1 (stereo not drawn) | > 20 µM | > 10 µM | – | – | – | – | –
13 | O=C(Nc1ncc(CC2CCCCC2)s1)c1ccccc1 | 10 µM (≈ 3 µg/mL) | 4.6 µM (≈ 1.38 µg/mL) | – | – | – | – | –
14 | Cc1nc(NC(=O)CCC2CCCCC2)sc1Cc1ccccc1 | > 20 µM | > 10 µM | – | – | – | – | –
15 | O=C(Nc1ncc(Cc2ccccc2)s1)c1cnc(-c2cccs2)s1 | > 20 µM | > 10 µM | – | – | – | – | –
16 | O=C(Nc1ncc(-c2ccccc2)s1)C1CCCC1 | > 20 µM | > 10 µM | – | – | – | – | –
17 | CC(C)(C)OC(=O)Nc1ncc(C(O)c2ccccc2)s1 (stereo not drawn) | > 20 µM | > 10 µM | – | – | – | – | –

Row | SMILES | MIC [1] | MIC50 [1] | MIC (Cryptococcus neoformans) | MIC50 (Cryptococcus neoformans) | MCC at 72 h ([2]; read-out: MIC) | CC50 at 72 h [2] | Ratio [3]
18 | O=C(Nc1nc(C23CC4CC(CC(C4)C2)C3)cs1)C1CCCC1 | 20 µM (≈ 6.61 µg/mL) | 7.4 µM (≈ 2.45 µg/mL) | – | – | – | – | –
19 | CC(C)C(=O)Nc1ncc(Cc2ccc3ccccc3c2)s1 | 20 µM (≈ 6.21 µg/mL) | 4.5 µM (≈ 1.4 µg/mL) | – | – | – | – | –
20 | O=C(Nc1ncc(Cc2ccccc2)s1)C(F)(F)F | > 20 µM | > 10 µM | – | – | – | – | –
21 | Nc1ncc(Cc2ccccc2)s1 | > 20 µM | > 10 µM | – | – | – | – | –
22 | O=C(Nc1ncc(Cc2cccc3ccccc23)s1)C12CC3CC(CC(C3)C1)C2 | > 20 µM | > 10 µM | – | – | – | – | –
23 | O=C(Nc1ncc(Cc2ccc3ccccc3c2)s1)c1ccccc1 | > 20 µM | > 10 µM | – | – | – | – | –
24 | CN(C(=O)CCC1CCCCC1)c1ncc(Cc2ccccc2)s1 | > 20 µM | > 10 µM | – | – | – | – | –
25 | O=C(/C=C/C1CCCCC1)Nc1ncc(Cc2ccccc2)s1 | > 20 µM | > 10 µM | – | – | – | – | –
26 | O=C(CCC1CCCCC1)Nc1ncc(Cc2ccc3ccccc3c2)s1 | > 20 µM | > 10 µM | – | – | – | – | –
27 | O=C(CCC1CCCCC1)Nc1ncc(CCc2ccccc2)s1 | 2.5 µM (≈ 0.856 µg/mL) | 0.7 µM (≈ 0.24 µg/mL) | > 20 µM | > 10 µM | – | > 40 µM | >50
28 | O=C(Nc1ncc(Cc2ccc3ccccc3c2)s1)C1CCCCC1 | > 20 µM | > 10 µM | – | – | – | – | –
29 | O=C(CCC1CCCCC1)Nc1ncc(Cc2ccccc2F)s1 | 2.5 µM (≈ 0.866 µg/mL) | 1 µM (≈ 0.346 µg/mL) | > 20 µM | > 10 µM | – | – | –
30 | O=C(Nc1nc(-c2ccccc2)cs1)C1CCCC1 | > 20 µM | > 10 µM | – | – | – | – | –
31 | O=C(Nc1ncc(Cc2ccccc2)s1)C12CC3CC(CC(C3)C1)C2 | 10 µM (≈ 3.53 µg/mL) | 5 µM (≈ 1.76 µg/mL) | – | – | – | – | –
32 | O=C(Nc1ncc(CC2CCCCC2)s1)C12CC3CC(CC(C3)C1)C2 | > 20 µM | > 10 µM | – | – | – | – | –
33 | COc1ccc(Cc2cnc(NC(=O)/C=C/c3ccco3)s2)cc1 | > 20 µM | > 10 µM | – | – | – | – | –
34 | O=C(CCC1CCCCC1)Nc1ncc(CC2CCCCC2)s1 | 5 µM (≈ 1.67 µg/mL) | 0.8 µM (≈ 0.268 µg/mL) | > 20 µM | 9.6 µM (≈ 3.21 µg/mL) | – | – | –
